UPR XBP1 act – adaptive UPR (XBP1) activation; CHO-XBP1 luciferase reporter, IRE1-XBP1 UPR activation, luminescence; percent of tunicamycin response, DMSO as zero; activation, % at 20 µM; hit rate 0.33% among 330,000; AID 463104;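 active = versus positive control, 20 µM dose yields 30% or more activation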
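Material: CHO cell line with stable XBP1 luciferase reporter; schedule: 16-18 h cell attachment at 37 °C, then 6 h compound exposure; signal: glow luminescence from Steady-Glo reagent; medium: serum-containing F12 medium, 10% FBS; benchmarks: tunicamycin 10 µg/mL and vehicle-only wells; read-out: percent activation relative to tunicamycin reference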
CHOP inhibitor – blocks CHOP induction under ER stress | CHO-K1 CHOP-promoter luciferase, tunicamycin-induced, 15-18 h | hit rate 3.8% among 220,000 | inhibition, % at 10 µM | AID 2732;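 active = compounds that reduced the stress-induced luciferase reporter signal by more than about 70% of percent inhibition, limit read from the data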
TLR4-MyD88 BLA – TLR4-MyD88 interaction inhibition in cells; HeLa CL3-4 TLR4/MyD88 BLA complementation, FRET ratio; inhibition, % at 8.4 µM; hit rate 0.18% among 200,000; in the data active = inhibition above about 25%
UPR CHOP act – activators of apoptotic arm of unfolded protein response (CHOP); activation, % at 10 µM; hit rate 0.34% among 330,000; CHO-CHOP luciferase reporter, UPR activation, luminescence; percent of tunicamycin response over DMSO baseline;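 active = at 10 µM dose, activation of 40% or more, normalized to positive control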
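Test system: CHO CHOP reporter cells. Input: 500 CHO-CHOP cells per well. Medium: F12 with 10% FBS. Technique: luciferase luminescence. Measure: percent activation relative to tunicamycin control. Dosing: 10 µM compound, 0.5% DMSO. Timing: 16-18 h cell attachment, then 6 h compound exposure, 37 °C.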
NOD2 RIPK2 PPI – NOD2-RIPK2 protein interaction inhibition; CHO BLA complementation NOD2-RIPK2, CCF4 ratio; inhibition, % at 4.98 µM; hit rate 0.38% among 360,000; AID 624267; in the data active = inhibition above about 21%
TLR9-MyD88 inh – blocks human TLR9 binding to MyD88; Q9NR96+Q99836; CHO BLA complementation TLR9-MyD88, CCF4 FRET ratio; inhibition, % at 4.98 µM; hit rate 0.21% among 340,000; AID 504734;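 active = inhibition above the mean over all tested compounds plus 3 SD, cut at about 21% in these data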
NOD2 RIPK2 conf – NOD2-RIPK2 interaction inhibition confirmed; shares compounds with NOD2 RIPK2 PPI; CHO cells, NOD2-RIPK2 BLA complementation, CCF4 FRET; inhibition, % at 4.98 µM; hit rate 70% among 1,200; AID 624370;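 active = mean inhibition across replicates above a set limit taken from the earlier primary screen, cut at about 21% in these data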
BLA counter – hits BLA reporter in NOD2-RIPK2 inhibitor counterscreen; shares compounds with NOD2 RIPK2 PPI; CHO BLA reporter, CCF4 FRET ratio; inhibition, % at 4.98 µM; hit rate 57% among 1,200; AID 624371;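 active = mean inhibition above the low-control mean inhibition plus three low-control SD, cut at about 11% in these data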
Large screens that a line does not name were inactive (follow-up assays come after a bar, where shown). The full list was thinned out, with hits kept by preference.

O=C(NCc1ccccc1)C(CCc1ccccc1)n1c(=O)c(-c2ccccc2)nc2ccccc21 (centres undefined)	NOD2 RIPK2 PPI 29 (no result: UPR XBP1 act, CHOP inhibitor, TLR4-MyD88 BLA, UPR CHOP act, TLR9-MyD88 inh) | NOD2 RIPK2 conf inactive | BLA counter inactive
COc1ccc(C(C(=O)Nc2ccc3c(c2)OCCO3)n2c(=O)c(-c3cc4ccccc4[nH]3)nc3ccccc32)cc1 (centres undefined)	NOD2 RIPK2 PPI 45 (no result: UPR XBP1 act, CHOP inhibitor, TLR4-MyD88 BLA, UPR CHOP act, TLR9-MyD88 inh) | NOD2 RIPK2 conf 43 | BLA counter 65
COc1ccc(CC(=O)Nc2ccc(-c3cn4ccc(C)cc4n3)cc2)cc1	NOD2 RIPK2 PPI 23 | NOD2 RIPK2 conf inactive | BLA counter inactive
Cc1cccc(C)c1NC(=O)C(c1ccccc1F)n1c(=O)c(-c2cc3ccccc3[nH]2)nc2ccccc21 (centres undefined)	NOD2 RIPK2 PPI 50 (no result: UPR XBP1 act, CHOP inhibitor, TLR4-MyD88 BLA, UPR CHOP act, TLR9-MyD88 inh) | NOD2 RIPK2 conf 46 | BLA counter 68
Cc1ccc(NS(=O)(=O)c2cc(C(=O)NCCSc3ccc(C)cc3)ccc2C)cc1	none
CCOCCCNC(=O)c1ccc2c(c1)N=C(CC)c1cc(Br)ccc1S2	NOD2 RIPK2 PPI 28 | NOD2 RIPK2 conf inactive | BLA counter inactive
O=C(O)CCCCCN1C(=O)/C(=C/c2cn(-c3ccccc3)nc2-c2cccs2)SC1=S	none (no result: UPR XBP1 act, CHOP inhibitor, TLR4-MyD88 BLA, UPR CHOP act)
CN(C)Cc1nc2ccccc2c(=O)n1CC#N	none
N#C/C(C(=O)Nc1ccc(Cl)cc1)=C(/S)Nc1ccccc1	NOD2 RIPK2 PPI 26 (no result: CHOP inhibitor, TLR4-MyD88 BLA) | NOD2 RIPK2 conf 24 | BLA counter inactive
O=C(NCc1ccc2c(c1)OCO2)c1nc(S(=O)(=O)Cc2ccccc2)ncc1Cl	NOD2 RIPK2 PPI 36 (no result: CHOP inhibitor, TLR4-MyD88 BLA) | NOD2 RIPK2 conf 29 | BLA counter inactive
CC(C)(C)c1ccc(/C=C2\Oc3cc(O)ccc3C2=O)cc1	NOD2 RIPK2 PPI 24 (no result: CHOP inhibitor, TLR4-MyD88 BLA) | NOD2 RIPK2 conf 27 | BLA counter 45
CSc1ccc(NC(=O)C2(C)CCN2C(=O)Cc2ccc(C(C)(C)C)cc2)cc1 (centres undefined)	none (no result: UPR XBP1 act, CHOP inhibitor, TLR4-MyD88 BLA, UPR CHOP act, TLR9-MyD88 inh)
COC(=O)C1CCN(Cc2cn(-c3ccccc3)nc2-c2ccc3c(c2)OCO3)CC1	none
CCn1c(/C=C/c2cccc([N+](=O)[O-])c2)nc2ccccc2c1=O	none
CCC(=O)n1nc(-c2ccc(Cl)cc2)nc1SC	none
COc1ccc(NC(=O)C(c2ccc(C(F)(F)F)cc2)n2c(=O)c(-c3cc4ccccc4[nH]3)nc3ccccc32)cc1 (centres undefined)	NOD2 RIPK2 PPI 41 (no result: UPR XBP1 act, CHOP inhibitor, TLR4-MyD88 BLA, UPR CHOP act, TLR9-MyD88 inh) | NOD2 RIPK2 conf 38 | BLA counter 64
COc1ccc(CNC(=O)c2nc(S(=O)(=O)Cc3ccccc3)ncc2Cl)cc1	UPR CHOP act 164, NOD2 RIPK2 PPI 62 (no result: CHOP inhibitor, TLR4-MyD88 BLA) | NOD2 RIPK2 conf 63 | BLA counter 15
COc1ccc(S(=O)(=O)N(C)C[C@H]2Oc3c(NC(=O)NC4CCCCC4)cccc3C(=O)N([C@H](C)CO)C[C@@H]2C)cc1	none (no result: CHOP inhibitor, TLR4-MyD88 BLA)
Nc1ncnc2c1C(c1ccccc1)c1c(ccc3ccccc13)O2 (centres undefined)	none (no result: CHOP inhibitor, TLR4-MyD88 BLA)
Cc1cc(C)c(NC(=O)C2CCN(c3cnccn3)CC2)c(C)c1	NOD2 RIPK2 PPI 28 | NOD2 RIPK2 conf inactive | BLA counter inactive
Cc1ccnc(NC(=O)CCC(=O)N(CC(=O)NCc2ccccc2)c2ccc3c(c2)OCO3)c1	NOD2 RIPK2 PPI 32 | NOD2 RIPK2 conf inactive | BLA counter inactive
Cc1c(Cl)sn(-c2ccc(Cl)cc2)c1=O	CHOP inhibitor 95, NOD2 RIPK2 PPI 29 | NOD2 RIPK2 conf 89 | BLA counter 28
COc1ccc2oc(=O)c(-c3nnc(NCc4ccco4)s3)cc2c1	NOD2 RIPK2 PPI 21 | NOD2 RIPK2 conf 49 | BLA counter 49
Cc1[nH]c2ccccc2c1C1=CC(=O)C=CC1=O	NOD2 RIPK2 PPI 45 (no result: UPR XBP1 act, CHOP inhibitor, TLR4-MyD88 BLA, UPR CHOP act) | NOD2 RIPK2 conf 62 | BLA counter 13
NC(=O)NN=C1CCC(OCc2ccccc2)CC1CC(=O)O (centres undefined)	none (no result: UPR XBP1 act, CHOP inhibitor, TLR4-MyD88 BLA, UPR CHOP act, TLR9-MyD88 inh)
CN1CCN(c2ccc(S(=O)(=O)N3CCCCC3)cc2NC(=O)c2ccc(F)cc2F)CC1	none
O=C(C(=Cc1ccc(F)cc1)C(=O)c1ccccc1)c1ccccc1	NOD2 RIPK2 PPI 29 (no result: UPR XBP1 act, CHOP inhibitor, TLR4-MyD88 BLA, UPR CHOP act, TLR9-MyD88 inh) | NOD2 RIPK2 conf inactive | BLA counter inactive
COc1ccc(COc2cc(-c3cccc(OC)c3)nc3ccc(N)cc23)cc1	NOD2 RIPK2 PPI 31 | NOD2 RIPK2 conf inactive | BLA counter 15
CCOc1ccc(CCN2C(=S)N([C@@H](Cc3ccc(O)cc3)CN3CCC[C@@H]3CN3C(=S)NC[C@@H]3Cc3ccc(O)cc3)C[C@@H]2Cc2ccc(O)cc2)cc1	none (no result: UPR XBP1 act, CHOP inhibitor, TLR4-MyD88 BLA, UPR CHOP act, TLR9-MyD88 inh)
CCc1cc2c(=O)nc3n(c2s1)Cc1ccccc1/C3=C(/O)c1ccccc1Cl	NOD2 RIPK2 PPI 31 | NOD2 RIPK2 conf inactive | BLA counter inactive
COc1ccc(NC(=O)CSc2nc3ccc(OC)cc3[nH]2)cc1	none (no result: TLR4-MyD88 BLA)
C[C@@H]1CN([C@H](C)CO)C(=O)CCCn2nncc2CO[C@H]1CN(C)Cc1cccnc1	none (no result: UPR XBP1 act, CHOP inhibitor, TLR4-MyD88 BLA, UPR CHOP act)

Bioassay records deposited in PubChem BioAssay by several laboratories.
